Series [1] relates to A549. Nature of the series: Inhibition of human NF-kappaB in TNF-alpha-stimulated A549 cells assessed as secreted alkaline phosphatase level at 1 uM after 18 hrs. The format is cell-based. A digest of the protocol:
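The A549 NF-κB–SEAP reporter line was given TNF-α (10 ng/mL) plus compound at a single concentration, with dexamethasone as positive control. Supernatant SEAP was read 18 h later by chemiluminescence. Results are expressed as % inhibition relative to TNF-α alone, mean ± standard deviation, n = 3.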

The nature of series [2]: Inhibition of human NF-kappaB in TNF-alpha-stimulated A549 cells assessed as secreted alkaline phosphatase level after 18 hrs. To be noted: A549, 18 h. The format is cell-based. In outline:
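Type II-like A549 cells stably carrying an NF-κB response element–SEAP reporter were plated overnight at 6 × 10⁴ cells/well. They were then stimulated with human recombinant TNF-α (10 ng/mL) together with compound. After 18 h, supernatant SEAP was measured by chemiluminescence and normalized to lysate total protein (BCA). IC50 came from dose–response curves, n = 3 separate experiments.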

In series [3] the test system is Radical scavenging activity. The series is described as follows: Antioxidant activity assessed as DPPH radical scavenging activity by UV-visible spectrophotometry. The format is functional. In outline:
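DPPH stock at 0.625 mM in 50% acetone, stored at 4 °C in the dark; diluted daily to a 0.208 mM working solution. Samples in 50% acetone were mixed 1:1 with working DPPH, giving 0.104 mM DPPH initially. Mixtures were vortexed and read immediately at 515 nm against a 50% acetone blank, and remaining DPPH was calculated.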
(DPPH is a stable violet radical that fades when it is reduced.)

Series [4] concerns A549. Nature of the series: Cytotoxicity against human A549 cells after 2 hrs by MTS assay. The format is cell-based. To be noted: a549, 18 h, in the assay text read “18 hrs” for “2 hrs”. A digest of the protocol: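 A549SN cells were plated at 1 × 10⁴ per well and held 24 h at 37 °C, then treated in duplicate for 18 h alongside vehicle and medium-only controls. Viability was read by MTS: formazan absorbance at 490 nm after 2 h, with the media-only background subtracted.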
(Tetrazolium dyes change colour on reduction, which living cells bring about.)

Calls of active or inactive are those of the source. The calls are words filed in the database; no cut-off is given here.

As for `NCCNC(=O)[C@]1(O)C[C@@H](O)[C@@H](O)[C@H](O)C1`, the result in series [1] was Active.

With `CCCNC(=O)[C@]1(O)C[C@@H](O)[C@@H](O)[C@H](O)C1`, the outcome in series [1] was Active. For the same compound, in series [2], the IC50 (as a rule, the concentration at which inhibition is half-maximal) was determined as 2.83 µM. The result in series [3] was inactive. Further, the Activity entry in series [4] is reported as “Not Active”.

With `O=C(/C=C/c1ccc(O)c(O)c1)O[C@@H]1C[C@](O)(C(=O)O)C[C@@H](O)[C@H]1O`, the outcome in series [3] was Active.

For `O=C(O)[C@]1(O)C[C@@H](O)[C@@H](O)[C@H](O)C1` [QUINIC ACID], the result in series [3] was inactive. In addition, the Activity result in series [4] was “Not Active”.

Turning to `O=C(O)/C=C/c1ccc(O)c(O)c1`, the result in series [3] was Active.

Consider `CC(C)NC(=O)[C@]1(O)C[C@@H](O)[C@@H](O)[C@H](O)C1`, for which the outcome in series [1] was Active.

On to `O=C1O[C@H]([C@@H](O)CO)C(O)=C1O`, for which, in series [3], the result was Active.

As to `CC(=O)O[C@@H]1C[C@](OC(C)=O)(C(=O)O)C[C@@H](OC(C)=O)[C@H]1OC(C)=O`, the outcome in series [1] was inactive.

With `CC(C)(C)OC(=O)NCCNC(=O)[C@]1(O)C[C@@H](O)[C@@H](O)[C@H](O)C1`, the outcome in series [1] was Active.

(Values after ChEMBL document CHEMBL1155970, “Synthesis and biological evaluation of quinic acid derivatives as anti-inflammatory agents” (Bioorg Med Chem Lett, 2009).)
